In ChEMBL document CHEMBL1152988, “Mutated response regulator graR is responsible for phenotypic conversion of Staphylococcus aureus from heterogeneous vancomycin-intermediate resistance to vancomycin-intermediate resistance” (2008):
≈ marks a conversion by molar mass, not a printed value.

Assays:
Staphylococcus aureus [1] = test: Antibacterial activity against vancomycin-intermediate Staphylococcus aureus Mu50 after 48 hrs by agar dilution method; assay type: functional; settings: Mu50, 48 h
In short: (§1)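 Agar dilution MICs per CLSI, with vancomycin MIC in BHI agar. Vancomycin, teicoplanin and daptomycin were tested at linear 1-mg/liter concentration steps; oxacillin was tested by twofold dilutions. Plates were read at 24 h and again at 48 h so a slow-growing resistant subpopulation would not be missed. graSR-null mutants were made by allelic exchange, replacing graSR with a cat cassette.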

Staphylococcus aureus [2] = test: Antibacterial activity against vancomycin-susceptible Staphylococcus aureus N315 after 24 hrs by agar dilution method; assay type: functional; settings: N315, 24 h; in short: as §1
Staphylococcus aureus [3] = test: Antibacterial activity against heterogeneous vancomycin-intermediate Staphylococcus aureus Mu3 harboring shuttle vector pYT3 after 48 hrs by agar dilution method; assay type: functional; settings: Mu3, 48 h
In short: (§2)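 Host carries shuttle vector pYT3, either empty or carrying PCR-cloned graR (SA0614) from N315 (intact) or Mu50 (N197S mutant), introduced by electroporation and sequence-verified. MICs were determined by agar dilution per CLSI, with vancomycin MIC in BHI agar. Glycopeptides and daptomycin were tested at 1-mg/liter linear steps, oxacillin by twofold dilutions. Plates were read at 24 h and 48 h.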

Staphylococcus aureus [4] = test: Antibacterial activity against graSR gene knockout vancomycin-susceptible Staphylococcus aureus N315 after 24 hrs by agar dilution method; assay type: functional; settings: N315, 24 h; in short: as §1
Staphylococcus aureus [5] = test: Antibacterial activity against vancomycin-susceptible Staphylococcus aureus N315 after 48 hrs by agar dilution method; assay type: functional; settings: N315, 48 h; in short: as §1
Staphylococcus aureus [6] = test: Antibacterial activity against graSR gene knockout heterogeneous vancomycin-intermediate Staphylococcus aureus Mu3 after 24 hrs by agar dilution method; assay type: functional; settings: Mu3, 24 h; in short: as §1
Staphylococcus aureus [7] = test: Antibacterial activity against graSR gene knockout heterogeneous vancomycin-intermediate Staphylococcus aureus Mu3 after 48 hrs by agar dilution method; assay type: functional; settings: Mu3, 48 h; in short: as §1
Staphylococcus aureus [8] = test: Antibacterial activity against vancomycin-susceptible Staphylococcus aureus N315 harboring intact graR gene after 48 hrs by agar dilution method; assay type: functional; settings: N315, 48 h; in short: as §2
Staphylococcus aureus [9] = test: Antibacterial activity against vancomycin-susceptible Staphylococcus aureus N315 harboring shuttle vector pYT3 after 24 hrs by agar dilution method; assay type: functional; settings: N315, 24 h; in short: as §2
Staphylococcus aureus [10] = test: Antibacterial activity against heterogeneous vancomycin-intermediate Staphylococcus aureus Mu3 harboring intact graR gene after 48 hrs by agar dilution method; assay type: functional; settings: Mu3, 48 h; in short: as §2
Staphylococcus aureus [11] = test: Antibacterial activity against vancomycin-susceptible Staphylococcus aureus N315 harboring mutated graR gene after 48 hrs by agar dilution method; assay type: functional; settings: N315, 48 h; in short: as §2
Staphylococcus aureus [12] = test: Antibacterial activity against mutated graSR gene knockout vancomycin-susceptible Staphylococcus aureus N315 after 24 hrs by agar dilution method; assay type: functional; settings: N315, 24 h; in short: as §1
Staphylococcus aureus [13] = test: Antibacterial activity against mutated graR gene knockout heterogeneous vancomycin-intermediate Staphylococcus aureus Mu3 after 48 hrs by agar dilution method; assay type: functional; settings: Mu3, 48 h; in short: as §1
Staphylococcus aureus [14] = test: Antibacterial activity against heterogeneous vancomycin-intermediate Staphylococcus aureus Mu3 harboring mutated graR gene after 48 hrs by agar dilution method; assay type: functional; settings: Mu3, 48 h; in short: as §2
Staphylococcus aureus [15] = test: Antibacterial activity against graSR gene knockout vancomycin-susceptible Staphylococcus aureus N315 after 48 hrs by agar dilution method; assay type: functional; settings: N315, 48 h; in short: as §1
Staphylococcus aureus [16] = test: Antibacterial activity against mutated graR gene knockout vancomycin-susceptible Staphylococcus aureus N315 after 24 hrs by agar dilution method; assay type: functional; settings: N315, 24 h; in short: as §1
Staphylococcus aureus [17] = test: Antibacterial activity against mutated graR gene knockout heterogeneous vancomycin-intermediate Staphylococcus aureus Mu3 after 24 hrs by agar dilution method; assay type: functional; settings: Mu3, 24 h; in short: as §1
Staphylococcus aureus [18] = test: Antibacterial activity against heterogeneous vancomycin-intermediate Staphylococcus aureus Mu3 after 24 hrs by agar dilution method; assay type: functional; settings: Mu3, 24 h; in short: as §1
Staphylococcus aureus [19] = test: Antibacterial activity against vancomycin-susceptible Staphylococcus aureus N315 harboring shuttle vector pYT3 after 48 hrs by agar dilution method; assay type: functional; settings: N315, 48 h; in short: as §2
Staphylococcus aureus [20] = test: Antibacterial activity against heterogeneous vancomycin-intermediate Staphylococcus aureus Mu3 after 48 hrs by agar dilution method; assay type: functional; settings: Mu3, 48 h; in short: as §1
Staphylococcus aureus [21] = test: Antibacterial activity against heterogeneous vancomycin-intermediate Staphylococcus aureus Mu3 harboring mutated graR gene after 24 hrs by agar dilution method; assay type: functional; settings: Mu3, 24 h; in short: as §2
Staphylococcus aureus [22] = test: Antibacterial activity against vancomycin-susceptible Staphylococcus aureus N315 harboring intact graR gene after 24 hrs by agar dilution method; assay type: functional; settings: N315, 24 h; in short: as §2
Staphylococcus aureus [23] = test: Antibacterial activity against vancomycin-intermediate Staphylococcus aureus Mu50 after 24 hrs by agar dilution method; assay type: functional; settings: Mu50, 24 h; in short: as §1
Staphylococcus aureus [24] = test: Antibacterial activity against heterogeneous vancomycin-intermediate Staphylococcus aureus Mu3 harboring shuttle vector pYT3 after 24 hrs by agar dilution method; assay type: functional; settings: Mu3, 24 h; in short: as §2
Staphylococcus aureus [25] = test: Antibacterial activity against vancomycin-susceptible Staphylococcus aureus N315 harboring mutated graR gene after 24 hrs by agar dilution method; assay type: functional; settings: N315, 24 h; in short: as §2
Staphylococcus aureus [26] = test: Antibacterial activity against mutated graSR gene knockout vancomycin-susceptible Staphylococcus aureus N315 after 48 hrs by agar dilution method; assay type: functional; settings: N315, 48 h; in short: as §1
Staphylococcus aureus [27] = test: Antibacterial activity against mutated graR gene knockout vancomycin-susceptible Staphylococcus aureus N315 after 48 hrs by agar dilution method; assay type: functional; settings: N315, 48 h; in short: as §1
Staphylococcus aureus [28] = test: Antibacterial activity against heterogeneous vancomycin-intermediate Staphylococcus aureus Mu3 harboring intact graR gene after 24 hrs by agar dilution method; assay type: functional; settings: Mu3, 24 h; in short: as §2
Staphylococcus aureus [29] = test: Antibacterial activity against vancomycin-susceptible Staphylococcus aureus N315 harboring complement system vraSR by agar dilution method

| Compound | MIC (Staphylococcus aureus [1]) | MIC (Staphylococcus aureus [2]) | MIC (Staphylococcus aureus [3]) | MIC (Staphylococcus aureus [4]) | MIC (Staphylococcus aureus [5]) | MIC (Staphylococcus aureus [6]) | MIC (Staphylococcus aureus [7]) | MIC (Staphylococcus aureus [8]) | MIC (Staphylococcus aureus [9]) | MIC (Staphylococcus aureus [10]) | MIC (Staphylococcus aureus [11]) | MIC (Staphylococcus aureus [12]) | MIC (Staphylococcus aureus [13]) | MIC (Staphylococcus aureus [14]) | MIC (Staphylococcus aureus [15]) | MIC (Staphylococcus aureus [16]) | MIC (Staphylococcus aureus [17]) | MIC (Staphylococcus aureus [18]) | MIC (Staphylococcus aureus [19]) | MIC (Staphylococcus aureus [20]) | other results |
| --- | --- | --- | --- | --- | --- | --- | --- | --- | --- | --- | --- | --- | --- | --- | --- | --- | --- | --- | --- | --- | --- |
| CCCCCCCCCC(=O)N[C@@H](Cc1c[nH]c2ccccc12)C(=O)N[C@H](CC(N)=O)C(=O)N[C@@H](CC(=O)O)C(=O)N[C@@H]1C(=O)NCC(=O)N[C@@H](CCCN)C(=O)N[C@@H](CC(=O)O)C(=O)N[C@H](C)C(=O)N[C@@H](CC(=O)O)C(=O)NCC(=O)N[C@H](CO)C(=O)N[C@@H]([C@H](C)CC(=O)O)C(=O)N[C@@H](CC(=O)c2ccccc2N)C(=O)O[C@@H]1C | 3 µg/mL (≈ 1.85 µM) | 0.5 µg/mL (≈ 0.309 µM) | 2 µg/mL (≈ 1.23 µM) | 0.5 µg/mL (≈ 0.309 µM) | 0.5 µg/mL (≈ 0.309 µM) | 0.5 µg/mL (≈ 0.309 µM) | 0.5 µg/mL (≈ 0.309 µM) | 0.5 µg/mL (≈ 0.309 µM) | 0.5 µg/mL (≈ 0.309 µM) | 3 µg/mL (≈ 1.85 µM) | 1 µg/mL (≈ 0.617 µM) | 1 µg/mL (≈ 0.617 µM) | 3 µg/mL (≈ 1.85 µM) | 3 µg/mL (≈ 1.85 µM) | 0.5 µg/mL (≈ 0.309 µM) | 1 µg/mL (≈ 0.617 µM) | 3 µg/mL (≈ 1.85 µM) | 1 µg/mL (≈ 0.617 µM) | 0.5 µg/mL (≈ 0.309 µM) | 1 µg/mL (≈ 0.617 µM) | MIC (Staphylococcus aureus [21]): 3 µg/mL (≈ 1.85 µM); MIC (Staphylococcus aureus [22]): 0.5 µg/mL (≈ 0.309 µM); MIC (Staphylococcus aureus [23]): 3 µg/mL (≈ 1.85 µM); MIC (Staphylococcus aureus [24]): 1 µg/mL (≈ 0.617 µM); MIC (Staphylococcus aureus [25]): 1 µg/mL (≈ 0.617 µM); MIC (Staphylococcus aureus [26]): 1 µg/mL (≈ 0.617 µM); MIC (Staphylococcus aureus [27]): 1 µg/mL (≈ 0.617 µM); MIC (Staphylococcus aureus [28]): 3 µg/mL (≈ 1.85 µM) |
| Cc1onc(-c2ccccc2)c1C(=O)N[C@@H]1C(=O)N2[C@@H]1SC(C)(C)[C@@H]2C(=O)O [OXACILLIN] | 512 µg/mL (≈ 1280 µM) | 2 µg/mL (≈ 4.98 µM) | > 1020 µg/mL | 4 µg/mL (≈ 9.96 µM) | 8 µg/mL (≈ 19.9 µM) | 1020 µg/mL (≈ 2550 µM) | 1020 µg/mL (≈ 2550 µM) | 1 µg/mL (≈ 2.49 µM) | 4 µg/mL (≈ 9.96 µM) | 1020 µg/mL (≈ 2550 µM) | 0.25 µg/mL (≈ 0.623 µM) | 0.5 µg/mL (≈ 1.25 µM) | 1020 µg/mL (≈ 2550 µM) | 1020 µg/mL (≈ 2550 µM) | 16 µg/mL (≈ 39.9 µM) | 2 µg/mL (≈ 4.98 µM) | 1020 µg/mL (≈ 2550 µM) | 1020 µg/mL (≈ 2550 µM) | 4 µg/mL (≈ 9.96 µM) | > 1020 µg/mL | MIC (Staphylococcus aureus [21]): 1020 µg/mL (≈ 2550 µM); MIC (Staphylococcus aureus [22]): 0.5 µg/mL (≈ 1.25 µM); MIC (Staphylococcus aureus [23]): 512 µg/mL (≈ 1280 µM); MIC (Staphylococcus aureus [24]): 1020 µg/mL (≈ 2550 µM); MIC (Staphylococcus aureus [25]): 0.25 µg/mL (≈ 0.623 µM); MIC (Staphylococcus aureus [26]): 0.5 µg/mL (≈ 1.25 µM); MIC (Staphylococcus aureus [27]): 4 µg/mL (≈ 9.96 µM); MIC (Staphylococcus aureus [28]): 1020 µg/mL (≈ 2550 µM) |
| CN[C@H](CC(C)C)C(=O)N[C@H]1C(=O)N[C@@H](CC(N)=O)C(=O)N[C@H]2C(=O)N[C@H]3C(=O)N[C@H](C(=O)N[C@H](C(=O)O)c4cc(O)cc(O)c4-c4cc3ccc4O)[C@H](O)c3ccc(c(Cl)c3)Oc3cc2cc(c3O[C@@H]2O[C@H](CO)[C@@H](O)[C@H](O)[C@H]2O[C@H]2C[C@](C)(N)[C@H](O)[C@H](C)O2)Oc2ccc(cc2Cl)[C@H]1O [VANCOMYCIN] | 8 µg/mL (≈ 5.52 µM) |  |  |  |  |  |  |  |  |  |  |  |  |  |  |  | 3 µg/mL (≈ 2.07 µM) |  |  |  | MIC (Staphylococcus aureus [29]): ≥ 4 µg/mL |
